Assay results published in ChEMBL document CHEMBL1146920, “3-[5-(4,5-dihydro-1H-imidazol-2-yl)-furan-2-yl]phenylamine (Amifuraline), a promising reversible and selective peripheral MAO-A inhibitor” (J Med Chem, 2006).
Each block holds one compound with its values, some of them ahead of it.

How the values were obtained:
[1] = molecular target: T1, Amine oxidase [flavin-containing] A (Rattus norvegicus, UniProt P21396); assay: Inhibition of MAO-A in rat liver assessed as inhibition of [14C]5-HT oxidation; format: functional
T1 sequence (P21396 whole entry): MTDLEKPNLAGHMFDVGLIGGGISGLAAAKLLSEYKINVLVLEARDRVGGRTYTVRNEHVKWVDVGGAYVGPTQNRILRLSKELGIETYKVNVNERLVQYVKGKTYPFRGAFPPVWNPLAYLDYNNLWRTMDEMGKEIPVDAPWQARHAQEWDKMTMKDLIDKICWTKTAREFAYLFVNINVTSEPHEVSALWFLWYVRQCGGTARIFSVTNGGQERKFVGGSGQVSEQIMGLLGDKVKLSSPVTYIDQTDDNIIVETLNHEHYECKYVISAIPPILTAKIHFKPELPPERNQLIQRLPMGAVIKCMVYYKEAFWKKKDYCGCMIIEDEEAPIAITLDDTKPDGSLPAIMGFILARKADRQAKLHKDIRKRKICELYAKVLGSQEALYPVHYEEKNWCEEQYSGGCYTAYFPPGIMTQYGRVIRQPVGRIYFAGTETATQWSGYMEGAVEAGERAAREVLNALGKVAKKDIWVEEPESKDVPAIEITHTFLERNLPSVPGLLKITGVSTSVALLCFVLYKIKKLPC
Summary of the method: (§1)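 Rat liver homogenized in 50 mM sodium phosphate, pH 7.5, with protease inhibitors, then filtered. 10-20 µg crude protein incubated 20 min at 37 °C with the test compound across increasing concentrations. MAO-A substrate: 200 µM [14C]5-HT. MAO-B substrate: 20 µM [14C]PEA plus 0.1 µM clorgyline. Stopped with 4 N HCl; product extracted into ethyl acetate/toluene and counted by scintillation. IC50 taken from sigmoid curves; three experiments.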

[2] = molecular target: T1, Amine oxidase [flavin-containing] A; assay: Inhibition of MAO-A in rat liver assessed as decrease in [14C]5-HT oxidation at 10 uM after 20 mins relative to control; format: functional; details: read-out: Activity
Summary of the method: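 Rat liver homogenate (0.5 mg/mL) in 50 mM phosphate, pH 7.4, incubated 20 min at 37 °C with 10 µM compound or vehicle. MAO-A activity read with 200 µM [14C]serotonin, before and after washing (40 000 g centrifugation, buffer wash, resuspension). Expressed as percent of unwashed vehicle-treated homogenate; duplicate experiments.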

[3] = molecular target: T2, Amine oxidase [flavin-containing] B (Rattus norvegicus, UniProt P19643); assay: Decrease in MAO-B activity in Sprague-Dawley rat brain at 50 mg/kg, ip; format: functional, organism-based; design: dose 50 mg/kg, route intraperitoneal; details: in vivo
T2 sequence (P19643 whole entry): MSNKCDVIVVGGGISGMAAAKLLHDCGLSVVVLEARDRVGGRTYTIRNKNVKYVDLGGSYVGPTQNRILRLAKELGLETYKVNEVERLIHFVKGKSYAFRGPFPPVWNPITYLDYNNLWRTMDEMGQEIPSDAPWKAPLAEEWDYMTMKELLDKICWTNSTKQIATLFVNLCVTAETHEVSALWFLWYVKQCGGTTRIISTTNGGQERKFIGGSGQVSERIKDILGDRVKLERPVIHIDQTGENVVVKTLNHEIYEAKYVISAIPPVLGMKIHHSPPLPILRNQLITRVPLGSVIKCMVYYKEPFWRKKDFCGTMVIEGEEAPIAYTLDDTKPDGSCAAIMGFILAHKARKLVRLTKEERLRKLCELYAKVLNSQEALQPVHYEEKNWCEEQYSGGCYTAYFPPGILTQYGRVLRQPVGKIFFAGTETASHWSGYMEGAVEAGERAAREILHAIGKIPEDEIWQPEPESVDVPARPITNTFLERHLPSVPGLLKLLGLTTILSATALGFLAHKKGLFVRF
Summary of the method: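 Male Sprague Dawley rats (~250 g), four per group, got three ip doses of 50 mg/kg (10 mg/mL in saline or DMSO/saline), 20 h, 4 h 30 min and 1 h 30 min before sacrifice. Brain was stored at -80 °C and homogenized in 50 mM phosphate, pH 7.5. Homogenate was incubated 20 min at 37 °C with 20 µM [14C]PEA plus 0.1 µM clorgyline. Extracted product was scintillation-counted and compared with vehicle.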

[4] = molecular target: T3, Monoamine oxidase (Rattus norvegicus, UniProt P19643+P21396); assay: Binding affinity to I2-IBS, imidazoline binding site of MAO; format: functional
T3 sequence (P19643 whole entry): T2 sequence (P19643 whole entry)
T3 sequence (P21396 whole entry): T1 sequence (P21396 whole entry)

[5] = molecular target: T2, Amine oxidase [flavin-containing] B; assay: Inhibition of MAO-B in rat liver assessed as inhibition of [14C]PEA oxidation in presence of 0.1 uM clorgyline; format: functional; summary of the method: as §1
[6] = molecular target: T1, Amine oxidase [flavin-containing] A; assay: Residual activity at MAO-A in Sprague-Dawley rat liver at 50 mg/kg, ip; format: functional, organism-based; design: dose 50 mg/kg, route intraperitoneal; details: read-out: Activity
Summary of the method: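 Male Sprague Dawley rats (about 250 g) received three i.p. injections of 50 mg/kg (10 mg/mL in DMSO/saline or saline) or vehicle, given 20 h, 4 h 30 min and 1 h 30 min before sacrifice. Four rats per group; three per vehicle control. Frozen liver homogenate assayed for MAO-A with 200 µM [14C]5-HT. Expressed relative to vehicle-treated animals.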

SMILES: c1ccc(-c2ccc(C3=NCCN3)cn2)cc1
IC50 [1]: 1800 nM
inhibition at 10 µM [2]: 53%
Activity [3]: Active

SMILES: c1ccc(-c2ccc(C3=NCCN3)o2)cc1 [FURALINE]
Log Ki [4]: -7.68

SMILES: c1ccc([C@H]2O[C@@H]2C2=NCCN2)cc1 (relative stereo)
Log Ki [4]: -7.55

SMILES: C1=C(C2=NCCN2)CCc2ccccc21
Log Ki [4]: -7.95

SMILES: Nc1cccc(-c2ccc(C3=NCCN3)o2)c1 [AMIFURALINE]
IC50 [1]: 600 nM
IC50 [5]: 19100 nM
inhibition at 10 µM [2]: 85%
activity at 50 mg/kg [6]: 36%

More lines, now with the values ahead:

Log Ki [4]: -8.72
SMILES: C(=C\c1ccccc1)/C1=NCCN1 [TRACIZOLINE]

IC50 [1]: 1200 nM
inhibition at 10 µM [2]: 79%
SMILES: OCc1ccc(-c2ccc(C3=NCCN3)o2)cc1
